Experiment [1] deals with 3',5'-cyclic-AMP phosphodiesterase 4A (Homo sapiens) (UniProt P27815). Put plainly: Inhibition of N-terminal GST-tagged full length recombinant human PDE4A1A expressed in Baculovirus infected Sf9 insect cells at 50 uM using FAM-cAMP as substrate after 1 hr by fluorescence polarization assay relative to control. Background: Polarisation of emitted light reports the rotation of a fluorescent probe.

The species entered for experiment [2] is Homo sapiens. Nature of the experiment: Selectivity ratio of IC50 for N-terminal FLAG-tagged human PDE2A1 (2 to 941 residues) to IC50 for N-terminal GST-tagged full length recombinant human PDE5A1 catalytic domain.
Experiment [3] addresses cGMP-inhibited 3',5'-cyclic phosphodiesterase 3B (Homo sapiens) (UniProt Q13370). Put plainly: Inhibition of N-terminal GST-tagged recombinant human PDE3B (592 end residues) expressed in Baculovirus infected Sf9 insect cells at 250 uM using FAM-cAMP as substrate after 1 hr by fluorescence polarization assay relative to control.
Experiment [4] relates to Thoracic aorta. Put plainly: Vasorelaxant activity in norepinephrine-pretreated New Zealand rabbit thoracic aorta assessed as increase in aortic relaxation at 10 uM measured after 15 mins relative to control. The format is functional, Oryctolagus cuniculus. Also noted: scale not given: the % may be the effect or the level left. The essentials:
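Thoracic aortic rings from New Zealand white rabbits were held in Krebs buffer at 2 g resting tension (0%) and equilibrated 2 h. Rings were contracted to maximum with 1 µM norepinephrine (100%). Compounds were added cumulatively at 15 min intervals, with tension recorded 15 min after each dose. Relaxation % = (max − recorded)/(max − 2 g) × 100; n = 1–2 rings.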

The species named for experiment [5] is Homo sapiens. Put plainly: Selectivity ratio of IC50 for N-terminal GST-tagged full length recombinant human PDE6C to IC50 for N-terminal GST-tagged full length recombinant human PDE5A1 catalytic domain.
The species entered for experiment [6] is Homo sapiens. Put plainly: Selectivity ratio of IC50 for N-terminal GST-tagged full length recombinant human PDE4A1A to IC50 for N-terminal GST-tagged full length recombinant human PDE5A1 catalytic domain.
For experiment [7], the target named is T1, cGMP-specific 3',5'-cyclic phosphodiesterase (Homo sapiens, UniProt O76074). Put plainly: Inhibition of N-terminal GST-tagged full length recombinant human PDE5A1 catalytic domain expressed in Baculovirus infected Sf9 insect cells using FAM-cGMP as substrate after 1 hr by fluorescence polarization assay.
The species named for experiment [8] is Homo sapiens. Nature of the experiment: Selectivity ratio of IC50 for N-terminal GST-tagged full length recombinant human PDE1A to IC50 for N-terminal GST-tagged full length recombinant human PDE5A1 catalytic domain.
The target in experiment [9] is Dual specificity calcium/calmodulin-dependent 3',5'-cyclic nucleotide phosphodiesterase 1A (Homo sapiens) (UniProt P54750). Put plainly: Inhibition of N-terminal GST-tagged full length recombinant human PDE1A expressed in Baculovirus infected Sf9 insect cells at 250 uM using FAM-cAMP as substrate after 1 hr by fluorescence polarization assay relative to control.
Dual specificity calcium/calmodulin-dependent 3',5'-cyclic nucleotide phosphodiesterase 1A (Homo sapiens), sequence (P54750 whole entry): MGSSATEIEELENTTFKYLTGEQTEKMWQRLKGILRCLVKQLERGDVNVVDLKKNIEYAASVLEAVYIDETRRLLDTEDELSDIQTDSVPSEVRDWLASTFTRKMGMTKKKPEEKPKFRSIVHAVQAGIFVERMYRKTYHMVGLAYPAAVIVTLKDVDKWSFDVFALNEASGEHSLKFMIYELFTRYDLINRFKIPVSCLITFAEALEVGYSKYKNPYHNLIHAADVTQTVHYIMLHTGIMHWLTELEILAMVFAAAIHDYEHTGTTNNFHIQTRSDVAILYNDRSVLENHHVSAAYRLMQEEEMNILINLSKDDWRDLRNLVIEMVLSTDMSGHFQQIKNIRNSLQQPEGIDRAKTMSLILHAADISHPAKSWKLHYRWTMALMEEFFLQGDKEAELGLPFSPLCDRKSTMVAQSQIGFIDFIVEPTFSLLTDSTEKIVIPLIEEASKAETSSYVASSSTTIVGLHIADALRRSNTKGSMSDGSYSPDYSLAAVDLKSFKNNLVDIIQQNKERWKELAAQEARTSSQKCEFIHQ
The target in experiment [10] is Cone cGMP-specific 3',5'-cyclic phosphodiesterase subunit alpha' (Homo sapiens, UniProt P51160). Put plainly: Inhibition of N-terminal GST-tagged full length recombinant human PDE6C expressed in Baculovirus infected Sf9 insect cells using […] as substrate after 1 hr by fluorescence polarization assay.
Cone cGMP-specific 3',5'-cyclic phosphodiesterase subunit alpha', sequence (P51160 whole entry, the tested form may be a part): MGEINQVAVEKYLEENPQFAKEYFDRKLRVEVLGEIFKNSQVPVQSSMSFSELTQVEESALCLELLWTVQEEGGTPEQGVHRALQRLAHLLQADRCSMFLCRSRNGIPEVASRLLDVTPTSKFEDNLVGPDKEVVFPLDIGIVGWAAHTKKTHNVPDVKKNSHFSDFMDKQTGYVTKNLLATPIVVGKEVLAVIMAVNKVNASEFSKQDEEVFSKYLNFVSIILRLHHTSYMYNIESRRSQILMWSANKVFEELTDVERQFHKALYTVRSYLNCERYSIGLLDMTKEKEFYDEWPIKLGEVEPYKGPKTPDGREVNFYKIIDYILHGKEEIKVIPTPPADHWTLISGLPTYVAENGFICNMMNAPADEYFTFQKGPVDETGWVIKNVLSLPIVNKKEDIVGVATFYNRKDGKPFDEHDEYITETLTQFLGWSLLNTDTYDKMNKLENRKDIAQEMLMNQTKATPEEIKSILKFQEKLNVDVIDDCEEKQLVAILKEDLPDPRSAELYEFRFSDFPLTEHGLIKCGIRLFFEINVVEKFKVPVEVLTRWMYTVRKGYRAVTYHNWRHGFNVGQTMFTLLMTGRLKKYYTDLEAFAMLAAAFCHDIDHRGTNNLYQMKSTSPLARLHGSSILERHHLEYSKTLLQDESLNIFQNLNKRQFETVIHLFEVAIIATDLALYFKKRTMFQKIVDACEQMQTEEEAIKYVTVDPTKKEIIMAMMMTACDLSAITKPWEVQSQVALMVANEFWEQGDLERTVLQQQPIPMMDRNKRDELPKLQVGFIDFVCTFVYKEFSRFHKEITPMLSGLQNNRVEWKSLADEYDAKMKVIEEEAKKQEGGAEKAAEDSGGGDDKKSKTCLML
Experiment [11] is filed under the species Homo sapiens. Put plainly: Selectivity ratio of IC50 for N-terminal GST-tagged recombinant human PDE3B (592 end residues) to IC50 for N-terminal GST-tagged full length recombinant human PDE5A1 catalytic domain.
For experiment [12], the target named is cGMP-dependent 3',5'-cyclic phosphodiesterase (Homo sapiens) (UniProt O00408). Nature of the experiment: Inhibition of N-terminal FLAG-tagged human PDE2A1 (2 to 941 residues) expressed in Baculovirus infected Sf9 insect cells at 40 uM using FAM-cAMP as substrate after 1 hr by fluorescence polarization assay relative to control.
cGMP-dependent 3',5'-cyclic phosphodiesterase (Homo sapiens), sequence (O00408 whole entry, the tested form may be a part): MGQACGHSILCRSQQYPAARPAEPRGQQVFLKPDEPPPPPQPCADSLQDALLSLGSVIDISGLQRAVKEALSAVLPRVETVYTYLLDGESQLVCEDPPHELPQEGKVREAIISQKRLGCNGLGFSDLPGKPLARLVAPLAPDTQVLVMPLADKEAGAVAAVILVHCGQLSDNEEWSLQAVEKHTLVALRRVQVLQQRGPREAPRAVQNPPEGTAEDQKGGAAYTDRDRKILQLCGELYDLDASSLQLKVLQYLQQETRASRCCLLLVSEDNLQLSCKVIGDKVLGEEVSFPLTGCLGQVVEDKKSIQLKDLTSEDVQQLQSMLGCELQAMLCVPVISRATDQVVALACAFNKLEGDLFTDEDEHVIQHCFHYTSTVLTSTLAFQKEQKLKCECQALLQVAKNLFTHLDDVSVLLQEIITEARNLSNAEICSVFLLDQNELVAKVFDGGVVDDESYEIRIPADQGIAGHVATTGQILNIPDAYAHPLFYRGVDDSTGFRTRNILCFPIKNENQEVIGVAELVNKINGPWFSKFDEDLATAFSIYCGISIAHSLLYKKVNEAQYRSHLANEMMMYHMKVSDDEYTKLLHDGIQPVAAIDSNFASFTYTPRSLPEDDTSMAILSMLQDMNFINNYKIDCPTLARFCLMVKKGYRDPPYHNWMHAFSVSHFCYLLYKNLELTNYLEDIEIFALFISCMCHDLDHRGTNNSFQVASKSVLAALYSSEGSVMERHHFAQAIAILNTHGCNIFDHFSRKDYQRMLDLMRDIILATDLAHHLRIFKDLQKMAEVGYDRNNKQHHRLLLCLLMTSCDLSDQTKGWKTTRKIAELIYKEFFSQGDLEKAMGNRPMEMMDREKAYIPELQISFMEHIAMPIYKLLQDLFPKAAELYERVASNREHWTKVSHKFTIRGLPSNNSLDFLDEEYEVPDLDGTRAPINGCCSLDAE
The target in experiment [13] is Dual specificity calcium/calmodulin-dependent 3',5'-cyclic nucleotide phosphodiesterase 1A (Homo sapiens) (UniProt P54750). Put plainly: Inhibition of N-terminal GST-tagged full length recombinant human PDE1A expressed in Baculovirus infected Sf9 insect cells at 12.5 uM using FAM-cAMP as substrate after 1 hr by fluorescence polarization assay relative to control.

Experiment [14] addresses 3',5'-cyclic-AMP phosphodiesterase 4A (Homo sapiens) (UniProt P27815). Put plainly: Inhibition of N-terminal GST-tagged full length recombinant human PDE4A1A expressed in Baculovirus infected Sf9 insect cells at 3 uM using FAM-cAMP as substrate after 1 hr by fluorescence polarization assay relative to control.
The target of experiment [15] is cGMP-dependent 3',5'-cyclic phosphodiesterase (Homo sapiens) (UniProt O00408). Put plainly: Inhibition of N-terminal FLAG-tagged human PDE2A1 (2 to 941 residues) expressed in Baculovirus infected Sf9 insect cells at 12.5 uM using FAM-cAMP as substrate after 1 hr by fluorescence polarization assay relative to control.
For experiment [16], the target named is cGMP-inhibited 3',5'-cyclic phosphodiesterase 3B (Homo sapiens) (UniProt Q13370). Nature of the experiment: Inhibition of N-terminal GST-tagged recombinant human PDE3B (592 end residues) expressed in Baculovirus infected Sf9 insect cells at 12.5 uM using FAM-cAMP as substrate after 1 hr by fluorescence polarization assay relative to control.
cGMP-inhibited 3',5'-cyclic phosphodiesterase 3B (Homo sapiens), sequence (Q13370 whole entry, looked up): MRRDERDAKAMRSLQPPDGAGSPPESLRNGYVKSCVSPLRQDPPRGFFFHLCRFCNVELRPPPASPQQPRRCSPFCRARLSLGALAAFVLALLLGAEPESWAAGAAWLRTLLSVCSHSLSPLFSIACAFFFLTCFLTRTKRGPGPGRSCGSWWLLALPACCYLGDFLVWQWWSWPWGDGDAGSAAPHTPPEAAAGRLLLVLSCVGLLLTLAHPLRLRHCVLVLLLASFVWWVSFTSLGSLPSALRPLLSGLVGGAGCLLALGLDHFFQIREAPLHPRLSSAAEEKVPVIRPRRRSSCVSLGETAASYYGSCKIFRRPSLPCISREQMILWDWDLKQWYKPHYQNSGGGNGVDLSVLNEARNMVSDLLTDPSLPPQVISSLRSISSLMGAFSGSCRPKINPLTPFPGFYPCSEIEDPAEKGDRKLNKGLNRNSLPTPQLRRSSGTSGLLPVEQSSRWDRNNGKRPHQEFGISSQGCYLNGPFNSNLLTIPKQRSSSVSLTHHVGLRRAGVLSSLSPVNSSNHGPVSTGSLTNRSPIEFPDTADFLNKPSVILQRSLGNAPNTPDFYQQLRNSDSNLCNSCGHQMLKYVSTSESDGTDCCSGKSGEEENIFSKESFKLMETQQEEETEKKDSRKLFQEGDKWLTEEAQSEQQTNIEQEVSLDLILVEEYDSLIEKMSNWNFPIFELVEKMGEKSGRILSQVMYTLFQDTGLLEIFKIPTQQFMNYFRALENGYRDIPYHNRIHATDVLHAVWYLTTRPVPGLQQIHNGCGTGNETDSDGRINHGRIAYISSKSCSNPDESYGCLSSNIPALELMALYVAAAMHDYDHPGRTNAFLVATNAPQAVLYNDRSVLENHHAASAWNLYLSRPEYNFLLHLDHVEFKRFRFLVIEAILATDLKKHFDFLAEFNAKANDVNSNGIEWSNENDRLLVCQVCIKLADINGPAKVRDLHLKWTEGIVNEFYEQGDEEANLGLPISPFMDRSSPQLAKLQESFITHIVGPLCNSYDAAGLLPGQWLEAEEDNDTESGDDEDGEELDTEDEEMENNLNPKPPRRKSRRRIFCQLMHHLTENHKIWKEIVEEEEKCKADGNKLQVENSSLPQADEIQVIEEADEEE
Experiment [17] has as its system Oryctolagus cuniculus. Put plainly: Vasorelaxant activity in iv dosed New Zealand rabbit assessed as induction of ICP change in response to electrically pelvic nerve stimulation administered as bolus dose. The format is functional.
Experiment [18] addresses T1, cGMP-specific 3',5'-cyclic phosphodiesterase. Nature of the experiment: Inhibition of PDE5 (unknown origin).

A value given as a limit tells only on which side of the number the result lay.

3',5'-cyclic-AMP phosphodiesterase 4A (Homo sapiens), sequence (P27815 whole entry, the tested form may be a part): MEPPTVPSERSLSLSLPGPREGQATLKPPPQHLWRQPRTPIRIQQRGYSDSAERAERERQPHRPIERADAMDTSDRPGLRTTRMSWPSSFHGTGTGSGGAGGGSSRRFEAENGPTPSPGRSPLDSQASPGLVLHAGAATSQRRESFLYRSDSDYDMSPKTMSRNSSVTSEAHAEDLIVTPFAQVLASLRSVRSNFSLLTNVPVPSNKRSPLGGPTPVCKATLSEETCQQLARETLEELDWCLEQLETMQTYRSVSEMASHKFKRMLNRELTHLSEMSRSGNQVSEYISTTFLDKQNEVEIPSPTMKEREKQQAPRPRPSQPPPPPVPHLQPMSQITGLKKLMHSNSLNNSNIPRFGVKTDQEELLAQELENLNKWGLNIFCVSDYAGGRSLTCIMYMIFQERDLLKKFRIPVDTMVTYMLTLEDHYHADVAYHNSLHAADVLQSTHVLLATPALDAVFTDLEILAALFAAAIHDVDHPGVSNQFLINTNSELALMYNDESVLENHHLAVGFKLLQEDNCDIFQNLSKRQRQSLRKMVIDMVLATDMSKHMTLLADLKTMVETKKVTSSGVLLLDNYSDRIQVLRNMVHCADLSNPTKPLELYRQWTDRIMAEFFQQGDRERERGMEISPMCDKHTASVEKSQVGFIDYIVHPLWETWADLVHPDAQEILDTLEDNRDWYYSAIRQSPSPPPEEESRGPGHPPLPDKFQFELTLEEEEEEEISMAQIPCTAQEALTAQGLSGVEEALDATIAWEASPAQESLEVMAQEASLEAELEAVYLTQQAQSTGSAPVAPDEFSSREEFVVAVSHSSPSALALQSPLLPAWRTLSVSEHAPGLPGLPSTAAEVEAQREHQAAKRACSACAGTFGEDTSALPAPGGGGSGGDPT

A word on the inhibition: it is the share of the control response that was lost under treatment. Usually IC50 stands for the concentration that inhibits the measured activity by half. `CCc1ccc([C@H]2c3[nH]c4ccccc4c(=O)c3CN2c2ncc(-c3ccccn3)cn2)s1`: the inhibition amounted to 1% in [1], 2% in experiment [3], 8% in experiment [9] and 32% in experiment [12]. Moreover, the Ratio IC50 in experiment [2] was greater than 1500; in experiment [5], 1.3; in experiment [6] it was greater than 2500; in experiment [8], greater than 10000; in [11], greater than 10000. For the same compound, the Activity in experiment [4] was determined as 30%. In addition, the IC50 in experiment [7] is 26.9 nM; in experiment [10] it was 34.1 nM.

For the compound `CCc1ccc([C@H]2c3[nH]c4ccccc4c(=O)c3CN2c2ncc(-c3ccccn3)cn2)o1`, the inhibition in [13] amounted to 7.5%; in experiment [14], 12%; in experiment [15], 51%; in [16], 10%. The Ratio IC50 in experiment [2] is greater than 10000; in experiment [5] it was 3.9; in experiment [6], greater than 2500; in experiment [8] it was greater than 10000; in [11], greater than 10000. The Activity in experiment [4] amounted to 30%. Further, the half-inhibitory concentration (IC50) was determined as 0.97 nM in experiment [7] and 3.8 nM in [10].

For `CCc1ccc(C2c3[nH]c4ccccc4c(=O)c3CN2c2ccc(-c3ccccn3)cn2)s1` (stereo unspecified), in experiment [7], the concentration for half-maximal inhibition (IC50) was 1.2 nM.

For the compound `CCc1ccc(C2c3[nH]c4ccccc4c(=O)c3CN2c2ncc(Br)cn2)s1` (stereo unspecified), the IC50 in experiment [7] worked out at 3.28 nM.

As to `CCc1ccc(C2c3[nH]c4ccccc4c(=O)c3CN2c2ncc(-c3cccnc3)cn2)s1` (stereo unspecified), the IC50 in [7] was determined as 0.67 nM.

Regarding `CCc1ccc(C2c3[nH]c4ccccc4c(=O)c3CN2c2ncc(-c3ccncc3)cn2)s1` (stereo unspecified), in experiment [7], the IC50 came out at 0.6 nM.

Regarding `CCc1ccc(C2c3[nH]c4ccccc4c(=O)c3CN2c2ncc(-c3ccc(OC)c(OC)c3)cn2)s1` (stereo unspecified), the IC50 in [7] worked out at 1.25 nM.

As usually defined, the ED50 is the midpoint of the dose-response relation. Turning to `CCCc1nn(C)c2c(=O)[nH]c(-c3cc(S(=O)(=O)N4CCN(C)CC4)ccc3OCC)nc12`, in experiment [17], the ED50 stood at 0.0143 mg/kg.

Take `OCc1ccc(-c2nccc3c2[nH]c2ccccc23)o1` [PERLOLYRIN]: inhibition in experiment [18] was half-maximal at 9300 nM (IC50).
